# Assays:
# [1] = biological target: Aldo-keto reductase family 1 member B1 (Bos taurus) (UniProt P16116); assay: In vitro inhibition of aldose reductase from the partially purified bovine lens at 10e-5 M concentration
# Procedure, shortened: (§1)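 Bovine lens aldose reductase, partially purified, assayed spectrophotometrically following Hayman and Kinoshita. Each compound was tested at three concentrations, routinely in duplicate.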
# [2] = biological target: Aldo-keto reductase family 1 member B1 (Bos taurus) (UniProt P16116); assay: In vitro inhibition of aldose reductase from the partially purified bovine lens at 10e-7 M concentration; procedure, shortened: as §1
# [3] = biological target: Aldo-keto reductase family 1 member B1 (Bos taurus) (UniProt P16116); assay: In vitro inhibition of aldose reductase from the partially purified bovine lens at 10e-6 M concentration; procedure, shortened: as §1
# Rattus norvegicus [4] = assay: In vivo inhibition of polyol accumulation in galactosemic rats diaphragm; assay type: functional; conditions: read-out: ID50 (the source's name)
# Rattus norvegicus [5] = assay: In vivo inhibition of polyol accumulation in galactosemic rat nerve at dose 6 mg/kg administered perorally; assay type: functional; conditions: route oral
# Procedure, shortened: (§2)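 Rats received a diet of 20% galactose for 4 days, with compound mixed into the diet. Galactitol was measured in trichloroacetic acid extracts of lens, sciatic nerve and diaphragm by a modified Kraml–Cosyns method. Values are % reduction versus galactosemic controls, compared by Dunnett's multiple comparison.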
# Rattus norvegicus [6] = assay: In vivo inhibition of polyol accumulation in galactosemic rats lens; assay type: functional; conditions: Lens of camera-type eye, read-out: ID50 (the source's name)
# Rattus norvegicus [7] = assay: In vivo inhibition of polyol accumulation in galactosemic rat diaphragm at dose 6 mg/kg administered perorally; assay type: functional; conditions: route oral; procedure, shortened: as §2
# Rattus norvegicus [8] = assay: In vivo inhibition of polyol accumulation in galactosemic rats nerve; assay type: functional; conditions: read-out: ID50 (the source's name)
# Rattus norvegicus [9] = assay: In vivo inhibition of polyol accumulation in galactosemic rat nerve at dose 99 mg/kg administered perorally; assay type: functional; conditions: route oral; procedure, shortened: as §2
# Rattus norvegicus [10] = assay: In vivo inhibition of polyol accumulation in galactosemic rat diaphragm at dose 99 mg/kg administered perorally; assay type: functional; conditions: route oral; procedure, shortened: as §2
# Rattus norvegicus [11] = assay: In vivo inhibition of polyol accumulation in galactosemic rat lens at dose 93 mg/kg administered perorally; assay type: functional, Lens of camera-type eye; conditions: route oral; procedure, shortened: as §2
# Rattus norvegicus [12] = assay: In vivo inhibition of polyol accumulation in galactosemic rat nerve at dose 93 mg/kg administered perorally; assay type: functional; conditions: route oral; procedure, shortened: as §2
# Rattus norvegicus [13] = assay: In vivo inhibition of polyol accumulation in galactosemic rat diaphragm at dose 112 mg/kg administered perorally; assay type: functional; conditions: route oral; procedure, shortened: as §2
# Rattus norvegicus [14] = assay: In vivo inhibition of polyol accumulation in galactosemic rat nerve at dose 112 mg/kg administered perorally; assay type: functional; conditions: route oral; procedure, shortened: as §2
# Rattus norvegicus [15] = assay: In vivo inhibition of polyol accumulation in galactosemic rat diaphragm at dose 96 mg/kg administered perorally; assay type: functional; conditions: route oral; procedure, shortened: as §2
# Rattus norvegicus [16] = assay: In vivo inhibition of polyol accumulation in galactosemic rat nerve at dose 78 mg/kg administered perorally; assay type: functional; conditions: route oral; procedure, shortened: as §2
# Rattus norvegicus [17] = assay: In vivo inhibition of polyol accumulation in galactosemic rat nerve at dose 82 mg/kg administered perorally; assay type: functional; conditions: route oral; procedure, shortened: as §2
# Rattus norvegicus [18] = assay: In vivo inhibition of polyol accumulation in galactosemic rat diaphragm at dose 82 mg/kg administered perorally; assay type: functional; conditions: route oral; procedure, shortened: as §2
# Rattus norvegicus [19] = assay: In vivo inhibition of polyol accumulation in galactosemic rat diaphragm at dose 135 mg/kg administered perorally; assay type: functional; conditions: route oral; procedure, shortened: as §2
# Rattus norvegicus [20] = assay: In vivo inhibition of polyol accumulation in galactosemic rat diaphragm at dose 102 mg/kg administered perorally; assay type: functional; conditions: route oral; procedure, shortened: as §2
# Rattus norvegicus [21] = assay: In vivo inhibition of polyol accumulation in galactosemic rat nerve at dose 151 mg/kg administered perorally; assay type: functional; conditions: route oral; procedure, shortened: as §2
# Rattus norvegicus [22] = assay: In vivo inhibition of polyol accumulation in galactosemic rat diaphragm at dose 90 mg/kg administered perorally; assay type: functional; conditions: route oral; procedure, shortened: as §2
# Rattus norvegicus [23] = assay: In vivo inhibition of polyol accumulation in galactosemic rat nerve at dose 90 mg/kg administered perorally; assay type: functional; conditions: route oral; procedure, shortened: as §2
# Rattus norvegicus [24] = assay: In vivo inhibition of polyol accumulation in galactosemic rat diaphragm at dose 105 mg/kg administered perorally; assay type: functional; conditions: route oral; procedure, shortened: as §2
# Rattus norvegicus [25] = assay: In vivo inhibition of polyol accumulation in galactosemic rat nerve at dose 105 mg/kg administered perorally; assay type: functional; conditions: route oral; procedure, shortened: as §2
# Rattus norvegicus [26] = assay: In vivo inhibition of polyol accumulation in galactosemic rat diaphragm at dose 83 mg/kg administered perorally; assay type: functional; conditions: route oral; procedure, shortened: as §2
# Rattus norvegicus [27] = assay: In vivo inhibition of polyol accumulation in galactosemic rat nerve at dose 83 mg/kg administered perorally; assay type: functional; conditions: route oral; procedure, shortened: as §2
# Rattus norvegicus [28] = assay: In vivo inhibition of polyol accumulation in galactosemic rat diaphragm at dose 97 mg/kg administered perorally; assay type: functional; conditions: route oral; procedure, shortened: as §2
# Rattus norvegicus [29] = assay: In vivo inhibition of polyol accumulation in galactosemic rat nerve at dose 97 mg/kg administered perorally; assay type: functional; conditions: route oral; procedure, shortened: as §2
inhibition [1] [%],inhibition [2] [%],inhibition [3] [%],SMILES,other results
79,53,76,N#Cc1c(OCC(=O)O)nc(-c2cccc3ccccc23)nc1-c1ccccc1,
3,,0,CSc1nc(C2CCCCC2)n(CC(=O)O)c(=O)c1S(=O)(=O)c1ccccc1,
92,79,88,Cc1nc(-c2ccccc2)nc(OCC(=O)O)c1C#N,
,,,COc1ccc2c(C(=S)N(C)CC(=O)O)cccc2c1C(F)(F)F [TOLRESTAT],ED50 (Rattus norvegicus [4]): 1.5 mg/kg; Reduction (Rattus norvegicus [5]): 53%; ED50 (Rattus norvegicus [6]): 178 mg/kg; Reduction (Rattus norvegicus [7]): 90%; ED50 (Rattus norvegicus [8]): 8 mg/kg
53,,18,Cc1nc(NCc2cccnc2)cc(=O)n1CC(=O)O,
81,10,42,CSc1nc(C(C)(C)C)nc(OCC(=O)O)c1C(N)=O,
98,93,93,CC(C)(C)c1nc(OCC(=O)O)c(C#N)c(SCc2ccc(Br)cc2F)n1,Reduction (Rattus norvegicus [9]): 28%; Reduction (Rattus norvegicus [10]): 47%
96,92,,N#Cc1c(SCc2ccc(Br)cc2F)nc(C2CCCCC2)n(CC(=O)O)c1=O,Reduction (Rattus norvegicus [11]): 15%; Reduction (Rattus norvegicus [12]): 50%
,,,CCCCCCSc1nc(C(C)(C)C)nc(OCC(=O)O)c1C#N,Reduction (Rattus norvegicus [13]): 60%; Reduction (Rattus norvegicus [14]): 43%
90,55,84,CSc1nc(C)nc(OCC(=O)O)c1C#N,
88,30,90,Cc1nc(NCc2cccnc2)c(C#N)c(=O)n1CC(=O)O,
92,64,89,Cc1nc(N2CCN(Cc3ccccc3)CC2)c(C#N)c(=O)n1CC(=O)O,
92,75,87,CSc1nc(-c2ccccc2)nc(OCC(=O)O)c1C#N,Reduction (Rattus norvegicus [15]): 55%
96,94,96,CSc1nc(C(C)C)n(CC(=O)O)c(=O)c1C#N,
98,88,97,CSc1nc(C(C)C)nc(OCC(=O)O)c1C#N,Reduction (Rattus norvegicus [16]): 37%
5,,1,COC(=O)c1c(SC)nc(C2CCCCC2)n(CC(=O)O)c1=O,
95,85,96,CSc1nc(CC(C)(C)C)nc(OCC(=O)O)c1C#N,

inhibition [1] [%],inhibition [2] [%],inhibition [3] [%],SMILES,other results
84,29,68,N#Cc1c(-c2ccccc2)nc(-c2cccc3ccccc23)n(CC(=O)O)c1=O,
82,22,71,N#Cc1c(-c2ccccc2)nc(-c2cccc3c(Br)cccc23)n(CC(=O)O)c1=O,
13,,2,COC(=O)c1c(OCC(=O)O)nc(C(C)(C)C)nc1SC,
90,81,88,Cc1nc(N2CCC(Cc3ccccc3)CC2)c(C#N)c(=O)n1CC(=O)O,
93,46,85,Cc1nc(-c2cccc3ccccc23)nc(OCC(=O)O)c1C#N,
92,89,91,CC(C)Sc1nc(C(C)(C)C)nc(OCC(=O)O)c1C#N,Reduction (Rattus norvegicus [17]): 37%; Reduction (Rattus norvegicus [18]): 19%
95,95,95,CC(C)(C)c1nc(OCC(=O)O)c(C#N)c(SCc2ccc(Br)cc2)n1,Reduction (Rattus norvegicus [19]): 58%
96,94,98,CC(C)c1nc(SCc2ccccc2)c(C#N)c(=O)n1CC(=O)O,Reduction (Rattus norvegicus [20]): 38%
93,46,85,N#Cc1c(Cc2cccc3ccccc23)nc(-c2cccc3c(Br)cccc23)n(CC(=O)O)c1=O,Reduction (Rattus norvegicus [21]): 30%
93,72,91,Cc1nc(NCC2CCCCC2)c(C#N)c(=O)n1CC(=O)O,
96,76,90,Cc1nc(NCc2ccccc2)c(C#N)c(=O)n1CC(=O)O,
96,91,97,CC(C)Sc1nc(C(C)C)n(CC(=O)O)c(=O)c1C#N,
86,74,84,CSc1nc(C)n(CC(=O)O)c(=O)c1C#N,
98,89,,CSc1nc(C2CCCCC2)n(CC(=O)O)c(=O)c1C#N,Reduction (Rattus norvegicus [22]): 42%; Reduction (Rattus norvegicus [23]): 47%
97,88,96,CC(C)(C)c1nc(OCC(=O)O)c(C#N)c(SCC2CCCCC2)n1,Reduction (Rattus norvegicus [24]): 60%; Reduction (Rattus norvegicus [25]): 70%
89,82,88,CSc1nc(C(C)(C)C)nc(OCC(=O)O)c1C#N,Reduction (Rattus norvegicus [26]): 32%; Reduction (Rattus norvegicus [27]): 35%
86,82,85,CC(C)(C)c1nc(OCC(=O)O)c(C#N)c(SCc2ccccc2)n1,Reduction (Rattus norvegicus [28]): 67%; Reduction (Rattus norvegicus [29]): 46%

# Source: ChEMBL document CHEMBL1124992, “(Pyrimidinyloxy)acetic acids and pyrimidineacetic acids as a novel class of aldose reductase inhibitors” (J Med Chem, 1990)
